The source of these data is ChEMBL document CHEMBL1126660, “Nonpeptide angiotensin II antagonists: N-phenyl-1H-pyrrole derivatives are angiotensin II receptor antagonists” (J Med Chem, 1993).

The species named for assay [1] is Oryctolagus cuniculus. Kind of assay: Compound was evaluated for antagonism of angiotensin II induced contraction of rabbit aorta rings. Format: functional. The settings on record: read-out: pA2 (converted). The essentials:
(§1)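 Paired rabbit aortic rings: control ring given increasing AII concentrations at 30-min intervals; second ring given AII with antagonist added 5 min beforehand. Responses expressed as % of control ring maximal contraction; pD2 for AII from concentration-response curves, pA2 by Schild analysis.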

For assay [2], the target named is T1, Type-2 angiotensin II receptor (Rattus norvegicus, UniProt P35351).
T1 sequence (P35351 whole entry): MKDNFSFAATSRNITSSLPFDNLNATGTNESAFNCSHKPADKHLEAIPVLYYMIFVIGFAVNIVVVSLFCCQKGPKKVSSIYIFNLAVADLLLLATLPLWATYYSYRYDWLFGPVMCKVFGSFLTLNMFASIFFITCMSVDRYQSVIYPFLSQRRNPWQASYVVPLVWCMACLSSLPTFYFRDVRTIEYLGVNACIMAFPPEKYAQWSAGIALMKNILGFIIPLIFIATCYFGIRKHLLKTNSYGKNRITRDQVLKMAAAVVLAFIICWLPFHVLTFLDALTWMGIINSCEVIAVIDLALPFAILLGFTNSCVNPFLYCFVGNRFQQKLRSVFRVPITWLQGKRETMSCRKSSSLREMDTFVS
Kind of assay: Activity against low affinity Angiotensin II receptor, type 2 was measured from the ability to inhibit [125I]angiotensin II binding to rat uterine membrane.

Assay [3] concerns the target T2, Type-1 angiotensin II receptor B (Rattus norvegicus, UniProt P29089).
T2 sequence (P29089 whole entry): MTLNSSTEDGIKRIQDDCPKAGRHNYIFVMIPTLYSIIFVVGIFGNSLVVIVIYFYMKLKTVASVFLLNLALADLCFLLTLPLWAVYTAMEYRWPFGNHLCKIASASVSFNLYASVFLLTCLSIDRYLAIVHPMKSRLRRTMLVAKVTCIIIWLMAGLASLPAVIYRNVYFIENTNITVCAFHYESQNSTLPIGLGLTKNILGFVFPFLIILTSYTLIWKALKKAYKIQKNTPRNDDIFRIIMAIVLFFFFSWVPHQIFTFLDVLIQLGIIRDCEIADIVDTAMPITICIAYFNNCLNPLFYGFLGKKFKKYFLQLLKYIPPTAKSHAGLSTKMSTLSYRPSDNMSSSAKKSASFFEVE
Kind of assay: Activity against high affinity Angiotensin II receptor, type 1 was measured from the ability to inhibit [125I]angiotensin II binding to rat uterine membrane.

For assay [4], the species on record is Oryctolagus cuniculus. Kind of assay: Evaluated for antagonism of angiotensin II induced contraction of rabbit aorta rings. The format is functional. As to conditions: read-out: pA2 (converted). The essentials:
as §1

Regarding `CCCCc1nc(Cl)c(CO)n1Cc1ccc(-n2cccc2C(=O)O)cc1`, the Kb in the assay filed under Oryctolagus cuniculus [1] is 1260 nM.
As a reminder, the IC50 is the concentration needed to halve the response being measured. Lower therefore signals greater potency in that assay. The compound `CCCCc1nc(CCCC)n(Cc2ccc(-n3ccc(-c4nnn[nH]4)c3)cc2)n1` returned a concentration for half-maximal inhibition (IC50) in assay [2] of 220000 nM.
On to `CCCCc1nc(Cl)c(CO)n1Cc1ccc(-c2ccccc2C(=O)O)cc1`, for which the IC50 amounted to 170 nM in assay [3] and 3300 nM in assay [2].
Take `CCCCc1nc(CCCC)n(Cc2ccc(-n3c(Cl)cc(Cl)c3-c3nnn[nH]3)cc2)n1`: the IC50 worked out at 52 nM in assay [3] and 810000 nM in assay [2]. Moreover, the Kb in the assay filed under Oryctolagus cuniculus [4] is 20 nM.
In assay [3], `CCCCc1nc(CCCC)n(Cc2ccc(-c3ccccc3-c3nnn[nH]3)cc2)n1` gave an IC50 of 6.5 nM.
For `CCCCc1nc(Cl)c(CO)n1Cc1ccc(-c2ccccc2-c2nnn[nH]2)cc1` [LOSARTAN], in the assay listed under Oryctolagus cuniculus [1], the Kb was 7.94 nM.
